Results taken from ChEMBL document CHEMBL5131497, “Design, Synthesis, and Characterization of TNP-2198, a Dual-Targeted Rifamycin-Nitroimidazole Conjugate with Potent Activity against Microaerophilic and Anaerobic Bacterial Pathogens” (J Med Chem, 2022).
Converted amounts (≈) assume the structure as drawn.

Assays:
Clostridioides difficile [1] = experiment: Antibacterial activity against Clostridioides difficile clinical isolate China; format: functional
Helicobacter pylori [2] = experiment: Antibacterial activity against Helicobacter pylori clinical isolate USA; format: functional
Clostridioides difficile [3] = experiment: Antibacterial activity against Clostridioides difficile ATCC 9689; format: functional
Helicobacter pylori [4] = experiment: Antibacterial activity against metronidazole-resistant Helicobacter pylori CB1573 harboring rdxAR16S mutant measured after 5 days by agar dilution method; format: functional; conditions: CB1573, 120 h, time 5 day
Method in brief: (§1)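 Agar dilution per CLSI. Wild-type ATCC 700392 (CB1531) and its derivatives carry defined resistance determinants. Drugs, alone or in 1:1 molar mixtures, were diluted 2-fold from 100× stocks into Mueller–Hinton agar with aged (≥2 weeks) sheep blood (5% v/v). MIC read after 5 days at 35 °C under microaerobic conditions from a campylobacter gas-generating system.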

Helicobacter pylori [5] = experiment: Antibacterial activity against rifampicin-resistant Helicobacter pylori CB1903 harboring rpoBD530V mutant measured after 5 days by agar dilution method; format: functional; conditions: CB1903, 120 h, time 5 day; method in brief: as §1
Clostridium sporogenes = experiment: Antibacterial activity against Clostridium sporogenes ATCC 19404; format: functional
[6] = Antibacterial activity against Mobiluncus mulieris ATCC 35243; format: functional
[7] = tested on: Porphyromonas asaccharolytica; experiment: Antibacterial activity against metronidazole-resistant Prevotella asaccharolytica MMX 3552; format: functional
Veillonella parvula = experiment: Antibacterial activity against Veillonella parvula ATCC 17745 MMX 1272; format: functional
[8] = Half life in C57BL/6 mouse at 20 mg/kg, po; format: ADME, organism-based; conditions: in vivo
Method in brief: (§2)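 Single-dose PK of TNP-2198 was run in C57BL/6 mice (IV 5 mg/kg; PO 20 mg/kg) and beagle dogs (IV 5 mg/kg; PO 25 mg/kg). Terminal half-life (h) was derived from plasma profiles, together with Tmax, Vdss, CL, AUC and oral bioavailability.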

[9] = Volume of distribution at steady state in C57BL/6 mouse at 5 mg/kg, iv; format: ADME, organism-based; conditions: in vivo, read-out: Vdss
[10] = AUC in C57BL/6 mouse at 20 mg/kg, po; format: ADME, organism-based; parameters: dose 20 mg/kg, route po; conditions: in vivo
Method in brief: (§3)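 Plasma PK after single intravenous or oral dosing. Mice C57BL/6 at 5 mg/kg IV or 20 mg/kg PO; Sprague–Dawley rats at 10 mg/kg IV or 50 mg/kg PO; beagle dogs at 5 mg/kg IV or 25 mg/kg PO. AUC reported in ng·h/mL. Clearance from the IV arms in mL/min·kg.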

[11] = Half life in Sprague-Dawley rat at 50 mg/kg, po; format: ADME, organism-based; conditions: in vivo
[12] = AUC in Sprague-Dawley rat at 50 mg/kg, po; format: ADME, organism-based; parameters: dose 50 mg/kg, route po; conditions: in vivo; method in brief: as §3
[13] = Half life in Beagle dog at 5 mg/kg, iv; format: ADME, organism-based, Canis lupus familiaris; conditions: in vivo; method in brief: as §2
[14] = Volume of distribution at steady state in Beagle dog at 5 mg/kg, iv; format: ADME, organism-based, Canis lupus familiaris; conditions: in vivo, read-out: Vdss
[15] = Drug distribution in Sprague-Dawley rat plasma measured at 0.5 hrs; format: ADME, cell-free
Method in brief: (§4)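 Sprague–Dawley rats were dosed with TNP-2198. Concentrations were measured in plasma (ng/mL) and in tissues or contents (ng/g) at 0.5, 2, 6, 12 and 24 h after dosing. Values below the limit of quantification are reported as BLOQ.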

[16] = Drug distribution in Sprague-Dawley rat plasma measured at 12 hrs; format: ADME, cell-free; method in brief: as §4
[17] = Drug distribution in Sprague-Dawley rat vaginal secretion measured at 6 hrs; format: ADME, tissue-based, Vaginal fluid; conditions: female, read-out: Ct; method in brief: as §4
[18] = Drug distribution in Sprague-Dawley rat vaginal secretion measured at 24 hrs; format: ADME, tissue-based, Vaginal fluid; conditions: female, read-out: Ct; method in brief: as §4
[19] = Drug distribution in Sprague-Dawley rat vaginal tissue measured at 2 hrs; format: ADME, tissue-based, Vagina; conditions: female, read-out: Ct; method in brief: as §4
[20] = Drug distribution in Sprague-Dawley rat brain measured at 2 hrs; format: ADME, tissue-based; conditions: read-out: Ct; method in brief: as §4
[21] = Drug distribution in Sprague-Dawley rat ascites fluid measured at 2 hrs; format: ADME, tissue-based, Ascitic fluid; conditions: read-out: Ct; method in brief: as §4
[22] = Drug distribution in Sprague-Dawley rat gums measured at 12 hrs; format: ADME, tissue-based, Gingiva; conditions: read-out: Ct; method in brief: as §4
[23] = Drug distribution in Sprague-Dawley rat stomach content measured at 12 hrs; format: ADME, tissue-based; conditions: read-out: Ct; method in brief: as §4
[24] = Drug distribution in Sprague-Dawley rat stomach tissue measured at 12 hrs; format: ADME, tissue-based; conditions: read-out: Ct; method in brief: as §4
[25] = Drug distribution in Sprague-Dawley rat large intestine content measured at 24 hrs; format: ADME, tissue-based; conditions: read-out: Ct; method in brief: as §4
[26] = Drug distribution in Sprague-Dawley rat large intestine tissue measured at 24 hrs; format: ADME, tissue-based; conditions: read-out: Ct; method in brief: as §4
Clostridioides difficile [27] = experiment: Resistance development in Clostridioides difficile MMX 4381 assessed as spontaneous resistance frequency using at 1.23 x 10^9 CFU inoculum at 0.5 ug/ml; format: functional; conditions: dose 0.5 µg/ml
Clostridioides difficile [28] = experiment: Resistance development in Clostridioides difficile MMX 4381 assessed as spontaneous resistance frequency using at 1.23 x 10^9 CFU inoculum at 4 ug/ml; format: functional; conditions: dose 4 µg/ml
Gardnerella vaginalis = experiment: Resistance development in Gardnerella vaginalis MMX 5973 assessed as mutation prevention concentration using at 4.50 x 10^8 CFU inoculum; format: functional; conditions: dose 0.5 µg/ml
Helicobacter pylori [29] = experiment: Antibacterial activity against Helicobacter pylori infected in C57/BL6 mouse assessed as bacterial load in stomach at 15 mg/kg administered twice daily via oral gavage starting from 7 days post inoculation and administered for 7 days (reference value: 5.25 log10CFU); format: functional; conditions: time 7 day

SMILES: CO[C@H]1/C=C/O[C@@]2(C)Oc3c(C)c(O)c4c(c3C2=O)C2=NC3(CCN(CCn5c([N+](=O)[O-])cnc5C)CC3)NC2=C(NC(=O)/C(C)=C\C=C\[C@H](C)[C@H](O)[C@@H](C)[C@@H](O)[C@@H](C)[C@H](OC(C)=O)[C@@H]1C)C4=O [RIFASUTENIZOL]
- MIC (Clostridioides difficile [1]): ≤ 0.06 µg/mL
- MIC90 (Clostridioides difficile [1]): 1 µg/mL (≈ 1.06 µM)
- MIC (Helicobacter pylori [2]): ≤ 0.001 µg/mL
- MIC90 (Helicobacter pylori [2]): 0.125 µg/mL (≈ 0.132 µM)
- MIC (Clostridioides difficile [3]): 0.0002 µg/mL (≈ 0.000212 µM)
- MIC (Helicobacter pylori [4]): ≤ 0.002 µg/mL
- MIC (Helicobacter pylori [5]): 0.125 µg/mL (≈ 0.132 µM)
- MIC (Clostridium sporogenes): 0.015 µg/mL (≈ 0.0159 µM)
- MIC [6]: 0.001 µg/mL (≈ 0.00106 µM)
- MIC [7]: 0.008 µg/mL (≈ 0.00847 µM)
- MIC (Veillonella parvula): 2 µg/mL (≈ 2.12 µM)
- half-life [8]: 30.6 min
- Vd [9]: 0.9 L/kg
- AUC [10]: 3040 ng·h/mL
- half-life [11]: 56.4 min
- AUC [12]: 15400 ng·h/mL
- half-life [13]: 234 min
- Vd [14]: 2.8 L/kg
- concentration at 0.5 h [15]: 1700 ng/mL
- concentration at 12 h [16]: 4.33 ng/mL
- concentration at 6 h [17]: 6240 ng/g
- concentration at 24 h [18]: 54.6 ng/g
- concentration at 2 h [19]: 5900 ng/g
- concentration at 2 h [20]: 392 ng/g
- concentration at 2 h [21]: 5270 ng/g
- concentration at 12 h [22]: 115 ng/g
- concentration at 12 h [23]: 138 ng/g
- concentration at 12 h [24]: 114 ng/g
- concentration at 24 h [25]: 53.9 ng/g
- concentration at 24 h [26]: 7.26 ng/g
- Activity (Clostridioides difficile [27]): 8 10^-9No_unit
- Activity (Clostridioides difficile [28]): <8 10^-9No_unit
- Activity (Gardnerella vaginalis): <=0.5 ug ml-1
- Activity (Helicobacter pylori [29]): 1.94 log10CFU
